Bioassay records as filed in PubChem BioAssay.
p-CIP stab down: p/CIP protein destabilization; F442A p/CIP-EGFP cells, EGFP fluorescence, 16 h; decrease of EGFP signal, % at 10 µM; hit rate 0.01% among 290,000; AID 1984;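 active = EGFP signal decrease of at least 30% at 10 µM or well 3 SD below plate mean, unless failing retest; inactive = the rest, including hits failing retest or dose response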
PP1 counter: counter-screen for PP5 inhibitors: inhibitors of human PP1-alpha | P62136 | inhibition, % at 6.7 µM | AID 2235 | purified PP1alpha, OMFP fluorescence | hit rate 0.9% among 320,000;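 active = inhibition above the mean inhibition of all tested compounds plus 3 SD, computed separately for each screening campaign, cut at about 15% in these data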
Target sequence (P62136 whole entry, looked up): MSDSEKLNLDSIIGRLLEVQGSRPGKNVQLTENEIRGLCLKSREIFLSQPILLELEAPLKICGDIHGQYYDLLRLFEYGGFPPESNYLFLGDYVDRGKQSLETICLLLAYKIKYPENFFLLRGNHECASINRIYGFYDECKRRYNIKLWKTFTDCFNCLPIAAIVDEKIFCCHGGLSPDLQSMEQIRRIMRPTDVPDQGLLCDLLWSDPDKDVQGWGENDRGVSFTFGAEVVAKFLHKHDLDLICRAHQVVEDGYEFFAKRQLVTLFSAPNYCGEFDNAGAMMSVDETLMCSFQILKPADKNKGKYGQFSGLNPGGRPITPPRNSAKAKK
T cruzi repl: T. cruzi replication inhibition. T. cruzi beta-gal in NIH3T3, luminescence, 90 h. inhibition, % (no concentration beside the values). hit rate 1.4% among 300,000. AID 1885;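 active = mean inhibition across valid replicates above about 55%, limit read from the data; inconclusive = mean below that limit but half or more replicates reach it; inactive = mean below it, under half of replicates reach it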;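 also: signal also drops with host cell toxicity which is not excluded here; 0% = plate median of DMSO wells and 100% = zero luminescence signal; higher percent means less beta-gal luminescence so fewer parasites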
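Material: NIH/3T3 host cells with β-galactosidase reporter T. cruzi; Input: 5,000 host fibroblasts per well; Medium: DMEM, 2% fetal bovine serum; Compound: 50 nL DMSO compound solution per well; Schedule: 3 h host attachment, then at least 90 h co-culture; Detection: luminescent β-galactosidase signal after 60 min lysis.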
UBC13 inh: inhibitors of human UBC13 polyubiquitin chain formation. P61088. TR-FRET. inhibition, % at 20 µM. hit rate 0.47% among 330,000. AID 485273; in the data active = inhibition above about 45%, passing the limit was not always enough; inconclusive = no clear call, values can overlap the other calls
Target sequence (P61088 whole entry, looked up): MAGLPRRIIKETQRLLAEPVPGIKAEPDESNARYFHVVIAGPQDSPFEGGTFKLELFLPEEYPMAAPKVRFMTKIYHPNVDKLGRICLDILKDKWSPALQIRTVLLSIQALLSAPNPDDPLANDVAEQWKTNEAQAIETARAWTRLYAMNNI
AI-2 QS modul: modulators of Vibrio harveyi AI-2 quorum sensing system. Vibrio harveyi JMH597 AI-2 luminescence/OD600 ratio, 9 h; hits give low values; strain lacks LuxN and CqsS sensors; 0 = neutral-control median. activity change, % at 7.5 µM. hit rate 0.4% among 300,000. AID 2094; in the data active = activity change below about -75%, passing the limit was not always enough; inconclusive = no clear call, values can overlap the other calls;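 also: luminescence divided by OD600 gain over 9 h not by final OD600 alone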
Starred values were filed as active, the others as inactive; ? = inconclusive; . = no result given. Shown are actives, neighbours in structure and some others; about 2.8% of the full set was active somewhere.

SMILES | p-CIP stab down | PP1 counter | T cruzi repl | UBC13 inh | AI-2 QS modul
COc1ccc(NC(=O)CSc2nc(=O)n(CCN3CCOCC3)c3c2CCCC3)c(OC)c1 | . | -2 | -10 | 3 | 16
O=C(/C=C/c1cccc(F)c1)NC1CCN(Cc2ccccc2)CC1 | 0 | 0 | 55* | 6 | 17
Oc1c(Br)cc(C2N=C(c3ccccc3)NO2)cc1Br (stereo unspecified) | 0 | 0 | 2 | -2 | 41
Clc1nc2c(-c3ccccc3)nnn2c2ccccc12 | -7 | -3 | 64* | 7 | 0
C#C[C@]1(O)CC[C@H]2[C@@H]3CCc4cc(OC5CCCC5)ccc4[C@H]3CC[C@@]21C | -4 | 6 | 55* | 16 | 33
CCC(C)N(C(=O)CSc1nnc(C)n1C)C1CCS(=O)(=O)C1 (stereo unspecified) | . | -3 | 1 | -2 | 15
O=C(N=C1SC2CS(=O)(=O)CC2N1c1cc(Cl)ccc1Cl)C1CCCO1 (stereo unspecified) | 2 | 3 | -3 | -5 | -28
CN(C)S(=O)(=O)c1ccc(C(=O)OCC2CC2(Cl)Cl)cc1 (stereo unspecified) | -2 | 2 | 4 | 3 | -77*
CCCSCCCNC(=O)c1ccccc1NC(=O)C1=CSCCO1 | 2 | 0 | -3 | 2 | 6
NCCCC[C@H]1CN=C(N)N1CCCCC1CCCCC1 | . | 1 | -13 | 23 | -3
O=C(CC12CC3CC(CC(C3)C1)C2)NC(=S)NCc1ccco1 | -12 | 6 | 56* | 0 | 34
CCC(=O)Nc1nc2ccc([N+](=O)[O-])cc2s1 | 1 | -3 | 63* | -30 | 24
COc1ccc(CC(=O)Nc2cc(Cl)ccc2O)cc1 | -6 | 1 | -3 | 2 | -94*
CCC1Oc2ccc(C)cc2N(CC(=O)N(Cc2ccc(C)o2)C2CC(C)(C)NC(C)(C)C2)C1=O (stereo unspecified) | -4 | 0 | 15 | 13 | 29
CC(C)c1ccc(NC(=O)CCc2ccccc2)cc1 | -6 | 0 | 3 | -4 | -39
O=C(c1cc2sccc2n1Cc1ccc(F)cc1)N1CCN(c2nc3ccccc3s2)CC1 | -22 | 17* | 41 | -3 | 12
CN(Cc1ccccc1)C(=O)COC(=O)c1ccc(S(=O)(=O)N(C)C)cc1 | 2 | -5 | 3 | 4 | ?
CCOC(=O)CSc1nnc(CNc2ccc(Cl)cc2)n1-c1ccccc1 | 2 | -1 | -4 | -1 | 1
CCOc1ccc(NS(=O)(=O)c2ccc(SC)cc2)cc1 | -14 | 2 | 8 | -1 | -12
O=C(Cc1ccc(Br)cc1)Nc1ccc(S(=O)(=O)Nc2ncccn2)cc1 | -8 | -2 | -3 | -8 | ?
CC1=CC(=O)C(C(C)C)=CC1=NC(=O)c1ccc(C)cc1 | -9 | 1 | -27 | -7 | 5
CCCCCn1c2c(c(=N)c3ccccc31)CCC2 | -16 | -3 | 59* | -1 | 11
C=CCc1cccc(/C=N/NC(=O)c2ccccc2OC)c1O | 3 | -1 | 62* | 3 | 47
CCOC(=O)/C(C)=C1\NC(C)(C)Cc2ccccc21 | -14 | . | 62* | . | 16
COC(=O)C(C)NC(=S)N1CCN(c2c(F)cc3c(=O)c(C(=O)O)cn(C4CC4)c3c2OC)CC1C (stereo unspecified) | -138 | 16* | 13 | 6 | 4
SMILES | p-CIP stab down | PP1 counter | T cruzi repl | UBC13 inh | AI-2 QS modul
O=C(Nc1nc(-c2ccccn2)cs1)c1cc(Cl)ccc1[N+](=O)[O-] | 0 | 16* | 64* | -36 | 74
CC(=O)COc1coc(CN2CCN(c3ccc(F)cc3)CC2)cc1=O | -8 | 2 | -8 | -5 | 24
Cc1cc(F)ccc1S(=O)(=O)N1CCCOC1CNC(=O)C(=O)NCc1cccnc1 (stereo unspecified) | -3 | -2 | -4 | 6 | 14
Cc1cccc(/C=N/NC(=O)Cc2ccc(Cl)cc2)c1O | -17 | 3 | 3 | 8 | -71
NC(=S)N/N=C/c1cccc(/C=N/NC(N)=S)c1 | -4 | 3 | -4 | 4 | 49
O=C(OCn1ncc(Cl)c(Cl)c1=O)c1ccccc1Cl | -21 | 3 | 58* | . | 5
Cc1ccc(NC(=O)C2CCN(c3cnccn3)CC2)cc1C | 5 | -3 | 64* | -4 | 25
NC(=O)c1ccccc1NC(=O)CC12CC3CC(CC(C3)C1)C2 | 16 | 2 | -2 | 8 | 15
COc1ccc(C(=O)OCn2nnc3ccccc3c2=O)cc1OC | -5 | 2 | -3 | 3 | 25
Cc1cccc(NC(=O)/C=C/c2ccc([N+](=O)[O-])s2)c1 | -13 | 3 | 59* | . | 14
Cc1c(Cl)cccc1NC(=O)COC(=O)c1c2c(nc3ccccc13)CCN(Cc1ccccc1)C2 | -15 | 4 | 68* | -2 | 29
Cc1ccc(-c2csc(N=C(N)N)n2)c(C)c1 | -14 | 4 | 60* | 1 | 9
Nc1ccccc1C#CC(=O)c1ccccc1 | -17 | 0 | ? | -1 | -90*
Cc1ccc2nc(-c3ccncc3)cc(C(=O)NCCc3ccc(F)cc3)c2c1 | 1 | 1 | 56* | -2 | -15
CCOC(=O)C1CCCN(C(=O)c2csc(-c3ccc4c(c3)CCO4)n2)C1 (stereo unspecified) | -10 | -3 | 13 | 0 | -8
Cc1ccc(S(=O)(=O)N2CCN(C(=O)COc3ccc(Br)cc3)CC2)cc1 | . | 3 | . | 9 | .
COCCN(CCOC)C(=O)C1CCCN(S(=O)(=O)c2ccc(NC(=O)OC)cc2)C1 (stereo unspecified) | 9 | -6 | 2 | -3 | 12
Cc1oc(-c2ccc(F)cc2)cc1-c1nn2c(-c3ccoc3C)nnc2s1 | -6 | 15* | -24 | 0 | 25
COc1ccc(CCNC(=O)c2cc(-c3ccccn3)nc3ccccc23)cc1 | . | -2 | . | 4 | .
O=C(Nc1ccccn1)c1ccc2c(c1)OCCO2 | 1 | 4 | -13 | -4 | 4
O=C(COc1ccc(C(=S)N2CCCC2)cc1)Nc1ccccc1C(F)(F)F | -10 | -1 | -4 | 2 | 33
O=C(NNS(=O)(=O)c1ccccc1Cl)c1nn(-c2ccc(F)cc2)ccc1=O | 8 | 0 | -5 | 2 | 39
Cc1cc([N+](=O)[O-])ccc1NCc1cccc2ccccc12 | . | 3 | 38 | -1 | 11
